Measured values from ChEMBL document CHEMBL1208768, “Synthesis, selective anti-Helicobacter pylori activity, and cytotoxicity of novel N-substituted-2-oxo-2H-1-benzopyran-3-carboxamides” (Bioorg Med Chem Lett, 2010).
Converted amounts (≈) assume the structure as drawn. The source made the active and inactive calls. The rule behind the calls is not given here.

How the values were obtained:
[1] = test system: Helicobacter pylori; assay: Antibacterial activity against metronidazole-resistant Helicobacter pylori NCTC 11637 after 72 hrs by agar dilution method; format: functional; conditions: NCTC 11637, 72 h
How it was run: (§1)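 H. pylori clinical isolates (ATCC 43504 control each session) stored at -80 °C and subcultured twice on Columbia agar with 10% horse serum and 0.25% yeast extract. Suspensions of 0.5 McFarland were spotted by Steer's replicator at about 5 × 10⁵ CFU/spot onto agar with twofold compound dilutions. Plates were incubated 72 h at 37 °C in 10% CO₂. MIC was the lowest concentration without visible growth.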

[2] = test system: Klebsiella pneumoniae; assay: Antibacterial activity against Klebsiella pneumoniae after 18 to 22 hrs by broth microdilution method; format: functional
How it was run: (§2)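 Clinical respiratory-tract isolates from patients, subcultured for purity and identified conventionally. Broth microdilution per NCCLS in Mueller–Hinton II broth; each plate had growth controls (bacteria, no compound) and medium-only controls. Incubation 18–22 h at 35 °C. MIC taken as the lowest concentration giving complete growth inhibition by unaided eye.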

[3] = test system: AGS; assay: Antiinflammatory activity in human AGS cells assessed as inhibition of IL-8 production at 5 ug/mL after 24 hrs; format: functional, cell-based
How it was run: (§3)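 AGS gastric adenocarcinoma cells were grown in F-12K with 10% FBS. They were seeded at 1 × 10⁵/mL for 24 h, preincubated 1 h with compound at 5 or 0.5 µg/mL, then exposed to H. pylori.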

[4] = test system: Klebsiella aerogenes; assay: Antibacterial activity against Enterobacter aerogenes after 18 to 22 hrs by broth microdilution method; format: functional; how it was run: as §2
[5] = test system: Helicobacter pylori; assay: Antibacterial activity against metronidazole-resistant Helicobacter pylori isolate 1 after 72 hrs by agar dilution method; format: functional; conditions: isolate 1, 72 h; how it was run: as §1
[6] = test system: Klebsiella oxytoca; assay: Antibacterial activity against Klebsiella oxytoca after 18 to 22 hrs by broth microdilution method; format: functional; how it was run: as §2
[7] = test system: Staphylococcus hominis; assay: Antibacterial activity against Staphylococcus hominis after 18 to 22 hrs by broth microdilution method; format: functional; how it was run: as §2
[8] = test system: Staphylococcus aureus; assay: Antibacterial activity against Staphylococcus aureus after 18 to 22 hrs by broth microdilution method; format: functional; how it was run: as §2
[9] = test system: Citrobacter freundii; assay: Antibacterial activity against Citrobacter freundii after 18 to 22 hrs by broth microdilution method; format: functional; how it was run: as §2
[10] = test system: Staphylococcus haemolyticus; assay: Antibacterial activity against Staphylococcus haemolyticus after 18 to 22 hrs by broth microdilution method; format: functional; how it was run: as §2
[11] = test system: Helicobacter pylori; assay: Antibacterial activity against metronidazole-resistant Helicobacter pylori isolate 18 after 72 hrs by agar dilution method; format: functional; conditions: isolate 18, 72 h; how it was run: as §1
[12] = test system: Pichia kudriavzevii; assay: Antifungal activity against Candida krusei after 24 hrs by broth microdilution method; format: functional
How it was run: (§4)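 Candida isolates from respiratory-tract specimens, tested by NCCLS broth microdilution in Sabouraud dextrose broth. Serial compound dilutions inoculated to 10³/mL, with fungus-only and medium-only controls. Incubated 24 h at 37 °C. MIC was the lowest concentration with complete visible growth inhibition.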

[13] = test system: Helicobacter pylori; assay: Antibacterial activity against metronidazole-resistant Helicobacter pylori isolate 8 after 72 hrs by agar dilution method; format: functional; conditions: isolate 8, 72 h; how it was run: as §1
[14] = test system: Enterobacter; assay: Antibacterial activity against Enterobacter after 18 to 22 hrs by broth microdilution method; format: functional; how it was run: as §2
[15] = test system: Staphylococcus epidermidis; assay: Antibacterial activity against Staphylococcus epidermidis after 18 to 22 hrs by broth microdilution method; format: functional; how it was run: as §2
[16] = test system: Proteus vulgaris; assay: Antibacterial activity against Proteus vulgaris after 18 to 22 hrs by broth microdilution method; format: functional; how it was run: as §2
[17] = test system: [Candida] sake; assay: Antifungal activity against Candida sake after 24 hrs by broth microdilution method; format: functional; conditions: Fermentozyma sake; how it was run: as §4
[18] = test system: Candida albicans; assay: Antifungal activity against Candida albicans after 24 hrs by broth microdilution method; format: functional; how it was run: as §4
[19] = test system: Helicobacter pylori; assay: Antibacterial activity against Helicobacter pylori ATCC 43504 clinical isolates after 72 hrs by agar dilution method; format: functional; conditions: ATCC 43504, 72 h
How it was run: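 Agar dilution per NCCLS. Twenty clinical strains from duodenal ulcer or gastritis patients, with ATCC 43504 as control in each session, were subcultured twice on Columbia agar plus 10% horse serum and 0.25% yeast extract (72 h, 37 °C, 10% CO₂). Inoculum of 0.5 McFarland in Wilkins Chalgren broth, about 5 × 10⁵ CFU/spot by Steer's replicator. Plates held twofold compound dilutions down to 0.0039 µg/mL and were incubated 72 h at 37 °C, 10% CO₂. MIC was the lowest concentration inhibiting visible growth.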

[20] = test system: Escherichia coli; assay: Antibacterial activity against Escherichia coli after 18 to 22 hrs by broth microdilution method; format: functional; how it was run: as §2
[21] = test system: Helicobacter pylori; assay: Antibacterial activity against metronidazole-resistant Helicobacter pylori isolate 20 after 72 hrs by agar dilution method; format: functional; conditions: isolate 20, 72 h; how it was run: as §1
[22] = test system: Enterococcus faecalis; assay: Antibacterial activity against Streptococcus faecalis after 18 to 22 hrs by broth microdilution method; format: functional; how it was run: as §2
[23] = test system: AGS; assay: Antiinflammatory activity in human AGS cells assessed as inhibition of IL-8 production at 0.5 ug/mL after 24 hrs; format: functional, cell-based; how it was run: as §3

Compound | MIC [1] | MIC [2] | inhibition [3] | MIC [4] | MIC [5] | MIC [6] | MIC [7] | MIC [8] | MIC [9] | MIC [10] | MIC [11] | MIC [12] | MIC [13] | MIC [14] | MIC [15] | MIC [16] | MIC [17] | MIC [18] | MIC50 [19] | MIC90 [19] | further results
O=C(O)c1ccc(NC(=O)c2cc3cc(O)ccc3oc2=O)cc1 | 16 µg/mL (≈ 49.2 µM) | > 128 µg/mL | inactive | > 128 µg/mL | 4 µg/mL (≈ 12.3 µM) | > 128 µg/mL | > 128 µg/mL | > 128 µg/mL | > 128 µg/mL | > 128 µg/mL | 16 µg/mL (≈ 49.2 µM) | > 128 µg/mL | 16 µg/mL (≈ 49.2 µM) | > 128 µg/mL | > 128 µg/mL | > 128 µg/mL | > 128 µg/mL | > 128 µg/mL | 16 µg/mL (≈ 49.2 µM) | > 128 µg/mL | MIC [20]: > 128 µg/mL; MIC [21]: 4 µg/mL (≈ 12.3 µM); MIC [22]: > 128 µg/mL; inhibition [23]: inactive
CCOC(=O)N1CCC(NC(=O)c2cc3cc(Br)ccc3oc2=O)CC1 | 64 µg/mL (≈ 151 µM) | > 128 µg/mL | inactive | > 128 µg/mL | 32 µg/mL (≈ 75.6 µM) | > 128 µg/mL | > 128 µg/mL | > 128 µg/mL | > 128 µg/mL | > 128 µg/mL | 32 µg/mL (≈ 75.6 µM) | > 128 µg/mL | 64 µg/mL (≈ 151 µM) | > 128 µg/mL | > 128 µg/mL | > 128 µg/mL | > 128 µg/mL | > 128 µg/mL | 64 µg/mL (≈ 151 µM) | 64 µg/mL (≈ 151 µM) | MIC [20]: > 128 µg/mL; MIC [21]: 32 µg/mL (≈ 75.6 µM); MIC [22]: > 128 µg/mL; inhibition [23]: inactive
O=C(O)c1ccc(NC(=O)c2cc3cc([N+](=O)[O-])ccc3oc2=O)cc1 | 128 µg/mL (≈ 361 µM) | > 128 µg/mL | inactive | > 128 µg/mL | 128 µg/mL (≈ 361 µM) | > 128 µg/mL | > 128 µg/mL | > 128 µg/mL | > 128 µg/mL | > 128 µg/mL | 128 µg/mL (≈ 361 µM) | > 128 µg/mL | 64 µg/mL (≈ 181 µM) | > 128 µg/mL | > 128 µg/mL | > 128 µg/mL | > 128 µg/mL | > 128 µg/mL | 128 µg/mL (≈ 361 µM) | 128 µg/mL (≈ 361 µM) | MIC [20]: > 128 µg/mL; MIC [21]: 64 µg/mL (≈ 181 µM); MIC [22]: > 128 µg/mL; inhibition [23]: inactive
COc1ccc2cc(C(=O)Nc3ccc(C(=O)O)cc3)c(=O)oc2c1 | > 128 µg/mL | > 128 µg/mL | inactive | > 128 µg/mL | > 128 µg/mL | > 128 µg/mL | > 128 µg/mL | > 128 µg/mL | > 128 µg/mL | > 128 µg/mL | > 128 µg/mL | > 128 µg/mL | > 128 µg/mL | > 128 µg/mL | > 128 µg/mL | > 128 µg/mL | > 128 µg/mL | > 128 µg/mL | > 128 µg/mL | > 128 µg/mL | MIC [20]: > 128 µg/mL; MIC [21]: > 128 µg/mL; MIC [22]: > 128 µg/mL; inhibition [23]: inactive
CCOC(=O)c1ccc(NC(=O)c2cc3cc(Br)cc(Br)c3oc2=O)cc1 | 64 µg/mL (≈ 129 µM) | > 128 µg/mL | inactive | > 128 µg/mL | 64 µg/mL (≈ 129 µM) | > 128 µg/mL | > 128 µg/mL | > 128 µg/mL | > 128 µg/mL | > 128 µg/mL | 64 µg/mL (≈ 129 µM) | > 128 µg/mL | 64 µg/mL (≈ 129 µM) | > 128 µg/mL | > 128 µg/mL | > 128 µg/mL | > 128 µg/mL | > 128 µg/mL | 64 µg/mL (≈ 129 µM) | 64 µg/mL (≈ 129 µM) | MIC [20]: > 128 µg/mL; MIC [21]: 64 µg/mL (≈ 129 µM); MIC [22]: > 128 µg/mL; inhibition [23]: inactive
